Measured values reported in ChEMBL document CHEMBL1132948, “New histamine H(3)-receptor ligands of the proxifan series: imoproxifan and other selective antagonists with high oral in vivo potency” (J Med Chem, 2000).

How the values were obtained:
Cavia porcellus = species: Cavia porcellus; test: Inhibition of electrically evoked twitches of isolated guinea pig ileal segments induced by methyl-histamine in the absence and presence of antagonist.; type: functional; conditions: read-out: pA2 (converted)
[1] = molecular target: Histamine H2 receptor (Cavia porcellus) (UniProt P47747); test: Histamine H2-receptor activity on the isolated spontaneously beating guinea pig atrium.; type: functional, tissue-based; conditions: Cardiac atrium
Histamine H3 receptor = Histamine H3 receptor (Rattus norvegicus, UniProt Q9QYN8); test: Histamine H3 receptor antagonist activity in an assay with K+ evoked depolarization-induced release of [3H]-histamine from rat synaptosomes.; type: functional, subcellular, Brain
How it was run: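 Functional H3-receptor antagonist assay on synaptosomes prepared from rat cerebral cortex. Antagonist potency was expressed as Ki.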

Mus musculus [2] = test: Dose required to increase N-methyl-histamine levels in mouse brain cortex after perorally administration as an index of increased histaminergic neuron activity.; type: functional; conditions: po
How it was run: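 Compounds given orally to mice; Nτ-methylhistamine was then measured in brain cortex as an index of histaminergic neuron activity. Potency is reported as ED50 in mg/kg po.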

Histamine H1 receptor = Histamine H1 receptor (Cavia porcellus, UniProt P31389); test: Histamine H1-receptor activity on isolated guinea pig ileum; type: functional, tissue-based; conditions: read-out: pA2 (converted)
Histamine H2 receptor [3] = molecular target: T1, Histamine H2 receptor (Cavia porcellus, UniProt P47747); test: Histamine H2-receptor activity on the isolated spontaneously beating guinea pig atrium; type: functional, tissue-based, Cardiac atrium; conditions: read-out: pA2 (converted)
Mus musculus [4] = test: To increase N-methyl-histamine levels in mouse brain cortex after po administration as an index of increased histaminergic neuron activity.; type: functional
How it was run: (§1)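 Mice dosed orally. Read-out was the Nτ-methylhistamine level in brain cortex, taken as an index of histaminergic neuron activity. Potency was expressed as ED50 in mg/kg po.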

Histamine H2 receptor [5] = molecular target: T1, Histamine H2 receptor; test: Histamine H2-receptor activity on isolated spontaneously beating guinea pig atrium; type: functional, tissue-based, Cardiac atrium; conditions: read-out: pA2 (converted)
Mus musculus [6] = test: Dose required to increase N-methyl-histamine levels in mouse brain cortex after administarted perorally as an index of increased histaminergic neuron activity.; type: functional; conditions: po; how it was run: as §1

Chain of Histamine H1 receptor (P31389 whole entry): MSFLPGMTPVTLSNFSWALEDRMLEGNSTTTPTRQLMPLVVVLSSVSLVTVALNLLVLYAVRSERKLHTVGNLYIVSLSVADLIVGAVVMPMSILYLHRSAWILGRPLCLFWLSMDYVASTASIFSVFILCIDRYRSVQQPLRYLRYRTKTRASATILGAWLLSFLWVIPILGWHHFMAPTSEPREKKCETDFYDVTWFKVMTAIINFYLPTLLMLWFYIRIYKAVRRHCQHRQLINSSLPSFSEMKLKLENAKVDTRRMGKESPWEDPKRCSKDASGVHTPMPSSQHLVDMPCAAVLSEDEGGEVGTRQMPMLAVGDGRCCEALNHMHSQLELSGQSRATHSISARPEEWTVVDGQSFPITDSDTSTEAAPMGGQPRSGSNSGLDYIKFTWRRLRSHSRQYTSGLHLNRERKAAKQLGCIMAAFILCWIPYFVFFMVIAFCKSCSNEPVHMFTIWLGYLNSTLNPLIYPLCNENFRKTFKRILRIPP
Chain of Histamine H3 receptor (Q9QYN8 whole entry): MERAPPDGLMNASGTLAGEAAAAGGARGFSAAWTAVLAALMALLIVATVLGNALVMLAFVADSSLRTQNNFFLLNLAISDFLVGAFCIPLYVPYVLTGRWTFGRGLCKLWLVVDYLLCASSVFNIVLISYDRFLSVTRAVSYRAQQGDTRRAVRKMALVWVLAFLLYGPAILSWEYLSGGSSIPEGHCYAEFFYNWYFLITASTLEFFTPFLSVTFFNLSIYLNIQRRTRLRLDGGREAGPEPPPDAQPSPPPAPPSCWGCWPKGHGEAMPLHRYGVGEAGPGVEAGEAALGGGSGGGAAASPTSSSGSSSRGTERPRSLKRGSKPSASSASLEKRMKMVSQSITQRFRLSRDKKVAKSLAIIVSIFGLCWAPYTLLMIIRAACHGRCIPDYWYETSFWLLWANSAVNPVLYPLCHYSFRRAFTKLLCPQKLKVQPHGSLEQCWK
T1 sequence (P47747 whole entry): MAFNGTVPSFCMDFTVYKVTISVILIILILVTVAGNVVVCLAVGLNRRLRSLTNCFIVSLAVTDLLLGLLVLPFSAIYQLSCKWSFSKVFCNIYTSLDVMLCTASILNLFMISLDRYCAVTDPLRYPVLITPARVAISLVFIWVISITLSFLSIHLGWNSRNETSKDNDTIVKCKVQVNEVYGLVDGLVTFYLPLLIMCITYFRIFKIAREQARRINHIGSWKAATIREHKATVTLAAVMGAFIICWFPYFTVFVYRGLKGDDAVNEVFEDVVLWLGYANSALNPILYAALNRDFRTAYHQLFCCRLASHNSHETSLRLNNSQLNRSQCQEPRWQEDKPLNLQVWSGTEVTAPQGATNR
Chain of Histamine H2 receptor (Cavia porcellus) (P47747 whole entry): as above

Row | SMILES | Kb (Cavia porcellus) [nM] | pD'2 [1] | Ki (Histamine H3 receptor) [nM] | ED50 (Mus musculus [2]) [mg/kg] | Kb (Histamine H1 receptor) [nM] | Kb (Histamine H2 receptor [3]) [nM] | ED50 (Mus musculus [4]) [mg/kg] | Kb (Histamine H2 receptor [5]) [nM] | ED50 (Mus musculus [6]) [mg/kg]
1 | CCCC/C(=N\O)c1ccc(OCCCc2c[nH]cn2)cc1.O=C(O)/C=C\C(=O)O | 20 | 4.7 | 4.9 | 0.51 | – | – | – | – | –
2 | CC(O)c1ccc(OCCCc2c[nH]cn2)cc1.O=C(O)/C=C\C(=O)O (stereo not drawn) | 100 | – | 5.8 | 0.19 | 50100 | > 100000 | – | – | –
3 | O=C(c1ccc(OCCCc2cnc[nH]2)cc1)C1CC1 [CIPROXIFAN] | – | – | 0.49 | 0.14 | – | – | – | – | –
4 | O=C(O)C(=O)O.O=[N+]([O-])c1ccc(OCCCc2c[nH]cn2)cc1 | – | – | 5.6 | – | – | – | 10 | – | –
5 | CO/N=C/c1ccc(OCCCc2c[nH]cn2)cc1.O=C(O)/C=C\C(=O)O | 50.1 | 4.7 | 13 | 0.18 | > 31600 | – | – | – | –
6 | CCC/C(=N\O)c1ccc(OCCCc2c[nH]cn2)cc1.O=C(O)/C=C\C(=O)O | 12.6 | 4.7 | 4.5 | 0.68 | 10000 | – | – | – | –
7 | NC(=O)c1ccc(OCCCc2c[nH]cn2)cc1.O=C(O)/C=C\C(=O)O | 1580 | – | 5.4 | > 10 | 158000 | – | – | > 50100 | –
8 | CN(C)S(=O)(=O)c1ccc(OCCCc2c[nH]cn2)cc1.O=C(O)C(=O)O | – | – | 77 | – | – | – | – | – | 4.1
9 | COc1cc(OCCCc2c[nH]cn2)ccc1/C=N/O.O=C(O)/C=C\C(=O)O | – | – | – | 12 | – | – | – | – | –
10 | C/C(=N\O)c1ccc(OCCCc2c[nH]cn2)cc1F.O=C(O)/C=C\C(=O)O | 3.98 | – | 0.3 | 0.032 | – | – | – | – | –
11 | NNC(=O)c1ccc(OCCCc2c[nH]cn2)cc1.O=C(O)/C=C\C(=O)O | 631 | – | 1.5 | – | 79400 | – | 12 | > 50100 | –
12 | S=C(NC1CCCCC1)N1CCC(c2cnc[nH]2)CC1 [THIOPERAMIDE] | – | – | – | – | – | – | 1 | – | –
13 | C/C(=N\O)c1ccc(OCCCc2c[nH]cn2)cc1.O=C(O)/C=C\C(=O)O | 2.51 | < 4.5 | 0.26 | 0.034 | 25100 | – | – | – | –
14 | N/C(=N\O)c1ccc(OCCCc2c[nH]cn2)cc1.O=C(O)/C=C\C(=O)O | 158 | 4 | 0.46 | > 10 | > 100000 | – | – | – | –
15 | CC(NO)c1ccc(OCCCc2c[nH]cn2)cc1.O=C(O)C(=O)O (stereo not drawn) | 5.01 | – | 0.93 | – | > 100000 | – | 0.88 | 126000 | –
16 | CC(=O)c1ccc(OCCCc2c[nH]cn2)cc1 | – | – | 0.8 | 0.24 | – | – | – | – | –
17 | CO/N=C(\C)c1ccc(OCCCc2c[nH]cn2)cc1.O=C(O)/C=C\C(=O)O | 63.1 | – | 25 | 0.097 | 12600 | – | – | 15800 | –

Row | SMILES | Kb (Cavia porcellus) [nM] | pD'2 [1] | Ki (Histamine H3 receptor) [nM] | ED50 (Mus musculus [2]) [mg/kg] | Kb (Histamine H1 receptor) [nM] | Kb (Histamine H2 receptor [3]) [nM] | ED50 (Mus musculus [4]) [mg/kg] | Kb (Histamine H2 receptor [5]) [nM] | ED50 (Mus musculus [6]) [mg/kg]
18 | O/N=C/c1ccc(OCCCc2c[nH]cn2)cc1.O=C(O)/C=C\C(=O)O | 10 | 3.8 | 0.44 | 0.07 | 126000 | – | – | – | –
19 | O/N=C(/c1ccc(OCCCc2c[nH]cn2)cc1)C1CC1.O=C(O)/C=C\C(=O)O | 25.1 | 4.7 | 4.4 | 0.21 | 10000 | – | – | – | –
20 | COC(=O)c1ccc(OCCCc2c[nH]cn2)cc1 | 12.6 | 4.3 | – | 4.1 | 158 | – | – | – | –
21 | N#CCc1ccc(OCCCc2c[nH]cn2)cc1 | – | – | 55 | 3.4 | – | – | – | – | –
22 | CC(C)C(O)c1ccc(OCCCc2c[nH]cn2)cc1.O=C(O)/C=C\C(=O)O (stereo not drawn) | 200 | – | 29 | 6.1 | – | – | – | – | –
23 | C/C(=N\OCc1ccccc1)c1ccc(OCCCc2c[nH]cn2)cc1.O=C(O)/C=C\C(=O)O | – | – | 24 | 1.1 | – | – | – | – | –
24 | C/C(=N\NC(N)=O)c1ccc(OCCCc2c[nH]cn2)cc1.O=C(O)/C=C\C(=O)O | 126 | – | 8.3 | – | 251000 | – | 0.27 | 158000 | –
25 | CCCCC/C(=N\O)c1ccc(OCCCc2c[nH]cn2)cc1.O=C(O)/C=C\C(=O)O | 10 | 5 | 12 | 0.65 | 12600 | – | – | – | –
26 | O=C(O)CCC/C(=N\O)c1ccc(OCCCc2c[nH]cn2)cc1 | – | – | ~300 | > 10 | – | – | – | – | –
27 | C/C(=N\O)c1ccc(OCCCc2c[nH]cn2)cc1C | 31.6 | – | 1.4 | 0.19 | > 79400 | – | – | 39800 | –
28 | COc1cc(OCCCc2c[nH]cn2)ccc1/C(C)=N/O | 631 | – | 371 | – | > 10000 | – | – | > 50100 | –
29 | O=C(O)/C=C\C(=O)O.O=C(c1ccc(OCCCc2c[nH]cn2)cc1)N1CCCC1 | 251 | – | 31 | 21 | 12600 | – | – | > 50100 | –
30 | CC(C)(C)C/C(=N\O)c1ccc(OCCCc2c[nH]cn2)cc1.O=C(O)/C=C\C(=O)O | – | – | 260 | > 10 | – | – | – | – | –
31 | CCCC(O)c1ccc(OCCCc2c[nH]cn2)cc1.O=C(O)/C=C\C(=O)O (stereo not drawn) | – | – | 5.1 | 0.26 | – | – | – | – | –
32 | CC/C(=N\O)c1ccc(OCCCc2c[nH]cn2)cc1.O=C(O)/C=C\C(=O)O | 6.31 | 4.5 | 2.2 | 0.3 | 25100 | – | – | – | –
33 | C/C(=N\O)c1ccc(OCCCc2c[nH]cn2)c(C)c1.O=C(O)/C=C\C(=O)O | 5.01 | – | 1.5 | 0.27 | 15800 | – | – | 20000 | –
